In ChEMBL document CHEMBL4396876, “Antisulfatase, Osteogenic, and Anticancer Activities of Steroid Sulfatase Inhibitor EO-33 in Mice” (J Med Chem, 2019):

Columns and labels:
[1] = Lipophilicity, log P of the compound; type: physicochemical; details: octanol/water
[2] = Plasma concentration in Balb/c mouse at 2 mg/kg, sc administered as single dose using MC/EtOH formulation measured at 1 hr by LC-MS/MS analysis; type: ADME, organism-based
Summary of the method: (§1)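 Female Balb/c mice, fasted 8 h with free water, given a single dose in 0.1 mL vehicle: EO-33 dissolved in EtOH, then aqueous 0.4% methylcellulose added to a final 8% EtOH. Sacrificed under isoflurane at 1, 3, 7, 12 and 24 h (2–3 mice/group). Cardiac blood collected into K-EDTA and plasma stored at −80 °C. LC-MS/MS on 100 µL plasma. AUC0-24h taken from the five time points.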

[3] = Plasma concentration in Balb/c mouse at 10 mg/kg, sc administered as single dose using MC/EtOH formulation measured at 1 hr by LC-MS/MS analysis; type: ADME, organism-based; summary of the method: as §1
[4] = Plasma concentration in Balb/c mouse at 30 mg/kg, sc administered as single dose using MC/EtOH formulation measured at 1 hr by LC-MS/MS analysis; type: ADME, organism-based; summary of the method: as §1
[5] = Plasma concentration in Balb/c mouse at 2 mg/kg, sc administered as single dose using MC/EtOH formulation measured after 3 hrs by LC-MS/MS analysis; type: ADME, organism-based; summary of the method: as §1
[6] = Plasma concentration in Balb/c mouse at 10 mg/kg, sc administered as single dose using MC/EtOH formulation measured after 3 hrs by LC-MS/MS analysis; type: ADME, organism-based; summary of the method: as §1
[7] = Plasma concentration in Balb/c mouse at 30 mg/kg, sc administered as single dose using MC/EtOH formulation measured after 3 hrs by LC-MS/MS analysis; type: ADME, organism-based; summary of the method: as §1
[8] = Plasma concentration in Balb/c mouse at 2 mg/kg, sc administered as single dose using MC/EtOH formulation measured after 7 hrs by LC-MS/MS analysis; type: ADME, organism-based; summary of the method: as §1
[9] = Plasma concentration in Balb/c mouse at 30 mg/kg, sc administered as single dose using MC/EtOH formulation measured after 7 hrs by LC-MS/MS analysis; type: ADME, organism-based; summary of the method: as §1
[10] = Plasma concentration in Balb/c mouse at 2 mg/kg, sc administered as single dose using MC/EtOH formulation measured after 12 hrs by LC-MS/MS analysis; type: ADME, organism-based; summary of the method: as §1
[11] = Plasma concentration in Balb/c mouse at 30 mg/kg, sc administered as single dose using MC/EtOH formulation measured after 12 hrs by LC-MS/MS analysis; type: ADME, organism-based; summary of the method: as §1
[12] = Plasma concentration in Balb/c mouse at 30 mg/kg, po administered via gavage as single dose using MC/EtOH formulation measured after 12 hrs by LC-MS/MS analysis; type: ADME, organism-based; summary of the method: as §1
[13] = Plasma concentration in Balb/c mouse at 30 mg/kg, sc administered as single dose using MC/EtOH formulation measured after 24 hrs by LC-MS/MS analysis; type: ADME, organism-based; summary of the method: as §1
[14] = AUC (0 to 24 hrs) in Balb/c mouse at 2 mg/kg, sc administered as single dose using MC/EtOH formulation by LC-MS/MS analysis; type: ADME, organism-based; parameters: dose 2 mg/kg, time < 24 hr, route subcutaneous; details: in vivo; summary of the method: as §1
Mus musculus [15] = experiment: Estrogenic activity in ovariectomized Balb/c mouse assessed as stimulation of uterine weight at 30 mg/kg, sc administered once daily from day 2 to 10 using MC/EtOH formulation measured on day 11; type: organism-based; details: in vivo
Summary of the method: (§2)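 Female Balb/c mice (15–20 g) ovariectomized under isoflurane, 5/group. Inhibitor given SC in 0.1 mL MC:EtOH (92:8) on days 2–10. E1S (2 µg/mouse, BID) or E1 (0.06 µg/mouse, ID) given SC on days 5–10. Vehicle controls included. Uterus dissected and weighed on day 11. Means ± SEM.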

Mus musculus [16] = experiment: In vivo inhibition of STS in ovariectomized Balb/c mouse assessed as reduction in E1S-stimulated uterus weight at 30 mg/kg, sc administered once daily starting from day 2 to day 10 using MC/EtOH formulation and E1S addition on day 5 to 10 measured on day 11 relative to control; type: functional; summary of the method: as §2
Mus musculus [17] = experiment: (§3) In vivo inhibition of STS in ovariectomized Balb/c mouse assessed as reduction in E1S-stimulated uterus weight at 15 mg/kg, sc administered twice daily starting from day 2 to day 10 using MC/EtOH formulation and E1S addition on day 5 to 10 measured on day 11 relative to control; type: functional; summary of the method: as §2
Mus musculus [18] = experiment: as §3, with “Ex” for “In”, “mouse liver homogenates” for “mouse”, “transformation of [3H]-E1S into [3H]-E1” for “E1S-stimulated uterus weight”, “11 by liquid scintillation counting method” for “11”; type: functional
Summary of the method: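 Livers collected on day 11 from the OVX Balb/c uterotrophic protocol and homogenized in cold pH 7.4 phosphate buffer with protease inhibitors. 2000 g supernatant, 100 or 500 µg protein, incubated with [3H]-E1S/E1S (final 1 µM) in PBS for 2 h at 37 °C. Xylene extraction, then scintillation counting of both phases. Result given as % E1 formed. Triplicate.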

Mus musculus [19] = experiment: Osteogenic activity in ovariectomized-induced C57BL/6 mouse model of osteoporosis assessed as recovery of tibia weight at 30 mg/kg, sc administered 6 days per week for 70 days using MC/EtOH formulation relative to control; type: functional
Summary of the method: (§4)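 Female C57BL/6 mice (63–70 days) ovariectomized under isoflurane; sham controls kept. 8/group, dosed SC in 0.1 mL MC:EtOH (92:8) for 70 days. Tibias excised and weighed (mg/g body weight). Calcium measured by ICP-MS after calcination at 600 °C for 6 h and HNO3 microwave digestion; expressed as mg/g tibia.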

Mus musculus [20] = experiment: Osteogenic activity in ovariectomized-induced C57BL/6 mouse model of osteoporosis assessed as recovery of tibia calcium content at 30 mg/kg, sc administered 6 days per week for 70 days using MC/EtOH formulation by Triple Quad ICP-MS analysis relative to control; type: functional; summary of the method: as §4
Mus musculus [21] = experiment: Estrogenic activity in ovariectomized-induced C57BL/6 mouse model of osteoporosis assessed as stimulation of uterus weight at 30 mg/kg, sc administered 6 days per week for 70 days using MC/EtOH formulation measured post last dose by necropsy analysis; type: ADME, organism-based; details: in vivo
MCF7 = experiment: Antitumor activity against human MCF7 cells xenografted in nu/nu Br athymic mouse assessed as effect on […]-stimulated tumor growth by measuring tumor size at 30 mg/kg, sc administered 6 days per week for […] using MC/EtOH formulation measured post-last dose (reference value: 171 %); type: functional
[22] = Toxicity in nu/nu Br athymic mouse xenografted with human […]-stimulated MCF7 cells assessed as effect on liver at 30 mg/kg, sc administered 6 days per week for […] using MC/EtOH formulation measured 3 hrs post-last dose by necropsy analysis; type: organism-based; details: in vivo
Summary of the method: (§5)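 MCF-7 cells (grown in DME-F12 with 5% FBS and 1 nM estradiol) inoculated SC at 4.1 x 10^6 cells in 30% Matrigel into both flanks of bilaterally ovariectomized nude mice, three days after surgery; E2S 50 µg/mouse SC three times weekly. Test agent SC 6 days/week in 0.1 mL MC:EtOH (92:8) for 28 days; vehicle-only controls. Mice weighed and killed 3 h after last dose; livers removed.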

[23] = Toxicity in nu/nu Br athymic mouse xenografted with human […]-stimulated MCF7 cells assessed as effect on kidneys at 30 mg/kg, sc administered 6 days per week […] using MC/EtOH formulation measured 3 hrs post-last dose by necropsy analysis; type: organism-based; details: in vivo; summary of the method: as §5

Question: For `Cc1ccc(CN(Cc2ccc(C(=O)N3CCc4ccc(OS(N)(=O)=O)cc4C3)cc2)Cc2ccco2)s1`, which logP [1] is on record?
Answer: 4.02

Question: And the concentration at 1 h [2]?
Answer: 681 ng/mL

Question: And the concentration at 1 h [3]?
Answer: 2600 ng/mL

Question: What about the concentration at 1 h [4] of the same molecule?
Answer: 2600 ng/mL

Question: What about the concentration at 3 h [5] of the same molecule?
Answer: 33 ng/mL

Question: And the concentration at 3 h [6]?
Answer: 398 ng/mL

Question: And the concentration at 3 h [7]?
Answer: 2190 ng/mL

Question: And the concentration at 7 h [8]?
Answer: 1 ng/mL

Question: What about the concentration at 7 h [9] of the same molecule?
Answer: 530 ng/mL

Question: And the concentration at 12 h [10]?
Answer: 1 ng/mL

Question: And the concentration at 12 h [11]?
Answer: 64 ng/mL

Question: What about the concentration at 12 h [12] of the same molecule?
Answer: 3 ng/mL

Question: What about the concentration at 24 h [13] of the same molecule?
Answer: 13 ng/mL

Question: What about the AUC(0-t) at 24 h [14] of the same molecule?
Answer: 1130 ng·h/mL

Question: And the Activity (Mus musculus [15])?
Answer: Non-Toxic

Question: And the inhibition in vivo at 30 mg/kg (Mus musculus [16])?
Answer: 42%

Question: What about the inhibition in vivo at 15 mg/kg (Mus musculus [17]) of the same molecule?
Answer: 49%

Question: And the inhibition in vivo at 15 mg/kg (Mus musculus [18])?
Answer: 71%

Question: And the Activity (Mus musculus [19])?
Answer: 100%

Question: What about the Activity (Mus musculus [20]) of the same molecule?
Answer: 71%

Question: And the Activity (Mus musculus [21])?
Answer: Non-Toxic

Question: What about the Activity (MCF7) of the same molecule?
Answer: 72%

Question: What about the Activity [22] of the same molecule?
Answer: Non-Toxic

Question: And the Activity [23]?
Answer: Non-Toxic
